Calls of active or inactive are those of the source. No cut-off for these calls is given here. Square brackets hold non-standard residues; d marks the D form. Peptide text beside a SMILES is read from it. * marks the point of attachment. Fumaroyl(GlyGlyPheOH) = O=C(/C=C/C(=O)*)NCC(=O)NCC(=O)N[C@@H](Cc1ccccc1)C(=O)O; Chg = N[C@H](C(=O)O)C1CCCCC1; Dap = NC[C@H](N)C(=O)O
Tests used:
[1] = tested on: Plasmodium falciparum; test: Antiplasmodial activity against Plasmodium falciparum FCBR by fluorometric method; assay type: functional, organism-based, FCBR/Columbia
[2] = biological target: Rhodesain (Trypanosoma brucei rhodesiense, UniProt Q95PM0); test: Inhibition of Trypanosoma brucei rhodesiense recombinant rhodesain
[3] = Inhibition of Plasmodium falciparum falcipain-2 after 12 hrs by fluorescence spectroscopy-based on-bead assay; parameters: concentration or dose not given beside the values; conditions: concentration not given here
Method in brief: (§1)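 Library members on resin (PEGA, theoretical loading 0.40 mmol/g; added as DMSO suspension, 0.64 mM final inhibitor) preincubated with enzyme 12 h, then Cbz-Phe-Arg-AMC 40 μM added; AMC release followed by fluorescence (ex 380/em 460 nm). Kinetics compared with inhibitor-free amino-PEGA resin.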

[4] = biological target: Rhodesain (Trypanosoma brucei rhodesiense) (UniProt Q95PM0); test: Inhibition of Trypanosoma brucei rhodesiense rhodesain after 12 hrs by fluorescence spectroscopy-based on-bead assay; parameters: concentration or dose not given beside the values; conditions: concentration not given here; method in brief: as §1
[5] = tested on: Plasmodium falciparum; test: Inhibition of Plasmodium falciparum recombinant falcipain-2 expressed in Escherichia coli at 100 uM after 20 min by spectrofluorometry
Method in brief: (§2)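 Single-point screen at 100 μM inhibitor (final). Recombinant enzyme in 50 mM acetate pH 5.5, 5 mM EDTA, 200 mM NaCl, 5 mM DTT, 10% DMSO final; Cbz-Phe-Arg-AMC 40 μM (or Cbz-Leu-Arg-AMC 25 μM) hydrolysis followed by fluorescence (ex 380/em 460 nm). % inhibition = 100(1 − vi/vc) from progress-curve slopes vs DMSO control; at least two independent assays.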

[6] = biological target: Rhodesain (Trypanosoma brucei rhodesiense) (UniProt Q95PM0); test: Inhibition of Trypanosoma brucei rhodesiense recombinant rhodesain at 100 uM; method in brief: as §2
[7] = biological target: T1, Cathepsin B (Homo sapiens, UniProt P07858); test: Inhibition of human liver cathepsin B
Method in brief: (§3)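 Cathepsin L (bovine spleen) or B (human liver) hydrolysis of Cbz-Phe-Arg-AMC (40 μM) followed by fluorescence for 5-10 min without preincubation at 0.1-80 μM inhibitor, 10% DMSO final.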

[8] = biological target: T1, Cathepsin B; test: Inhibition of human liver cathepsin B at 100 uM
[9] = Inhibition of Plasmodium falciparum recombinant falcipain-2 expressed in Escherichia coli after 20 min using Cbz-Phe-Arg-AMC as substrate by spectrofluorometry; conditions: in the assay text read “over 5-10 min” for “after 20 min”
Method in brief: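 Continuous assay without preincubation. Recombinant falcipain-2 in 50 mM acetate pH 5.5, 5 mM EDTA, 200 mM NaCl, 5 mM DTT, 10% DMSO final; Cbz-Phe-Arg-AMC (40 μM, Km 21.5 μM) or Cbz-Leu-Arg-AMC (25 μM, Km 8.4 μM). Fluorescence monitored 5-10 min at 0.1-80 μM inhibitor. Ki from Dixon plot, corrected to zero substrate; at least two independent assays.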

[10] = tested on: Trypanosoma brucei brucei; test: Antitrypanosomal activity against Trypanosoma brucei brucei; assay type: functional, organism-based
[11] = biological target: Procathepsin L (Bos taurus, UniProt P25975); test: Inhibition of bovine spleen cathepsin L; method in brief: as §3
[12] = Inhibition of Plasmodium falciparum recombinant falcipain-2 expressed in Escherichia coli […] using Cbz-Leu-Arg-AMC as substrate by spectrofluorometry
[13] = Plasmodium falciparum, FCBR/Columbia, read-out: IC50

Chain of Rhodesain (Q95PM0 whole entry): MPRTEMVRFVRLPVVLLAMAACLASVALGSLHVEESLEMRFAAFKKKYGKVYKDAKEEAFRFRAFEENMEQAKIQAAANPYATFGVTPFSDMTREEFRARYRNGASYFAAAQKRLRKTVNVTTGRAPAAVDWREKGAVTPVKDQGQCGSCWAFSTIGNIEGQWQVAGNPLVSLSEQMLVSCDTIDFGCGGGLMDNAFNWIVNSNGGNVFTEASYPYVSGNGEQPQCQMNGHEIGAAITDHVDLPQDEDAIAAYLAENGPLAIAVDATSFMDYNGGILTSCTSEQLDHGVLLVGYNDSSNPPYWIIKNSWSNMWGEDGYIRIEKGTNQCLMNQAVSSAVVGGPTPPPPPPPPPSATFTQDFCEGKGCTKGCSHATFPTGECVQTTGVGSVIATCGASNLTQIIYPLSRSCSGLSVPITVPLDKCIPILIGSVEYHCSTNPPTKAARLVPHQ
Chain of Rhodesain (Trypanosoma brucei rhodesiense) (Q95PM0 1-450): as the sequence (Q95PM0 whole entry) above
Chain of Procathepsin L (P25975 whole entry): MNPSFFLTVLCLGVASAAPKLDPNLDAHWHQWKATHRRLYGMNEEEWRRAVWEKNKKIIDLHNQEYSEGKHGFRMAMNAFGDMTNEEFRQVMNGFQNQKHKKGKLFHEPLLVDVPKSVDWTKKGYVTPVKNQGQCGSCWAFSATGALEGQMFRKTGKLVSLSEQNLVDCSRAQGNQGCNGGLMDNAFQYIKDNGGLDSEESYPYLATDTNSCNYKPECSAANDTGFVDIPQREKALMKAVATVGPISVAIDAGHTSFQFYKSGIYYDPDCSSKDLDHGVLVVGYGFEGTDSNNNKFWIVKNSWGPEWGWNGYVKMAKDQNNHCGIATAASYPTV

SMILES	IC50 [1, 13] [µM]	Ki [2] [µM]	inhibition [3] [%]	inhibition [4] [%]	inhibition [5] [%]	inhibition [6] [%]	Ki [7] [µM]	inhibition [8]	Ki [9] [µM]	IC50 [10]	IC50 [1]	Ki [11] [µM]	Ki [12] [µM]	IC50 ([10]; Trypanosoma brucei, read-out: IC50) [µM]
CC(=O)NC[C@H](NC(=O)/C=C/C(=O)NCC(=O)NCC(=O)N[C@@H](Cc1ccccc1)C(=O)O)C(=O)N[C@H](C(=O)N[C@@H](C)C(=O)N[C@H](C(N)=O)C(C)C)C1CCCCC1 ({Fumaroyl(GlyGlyPheOH)}-[Dap](Ac)[Chg]AV-NH2)	22	0.3	23	25	83	95	12.4	83%	7	Not Active	–	–	–	–
CC(C)C[C@H](NC(=O)[C@H](Cc1ccccc1)NC(=O)/C=C/C(=O)NCC(=O)NCC(=O)N[C@@H](Cc1ccccc1)C(=O)O)C(=O)N[C@@H](CC(C)C)C(=O)N[C@H](C(N)=O)C(C)C (HELM PEPTIDE1{[O=C(/C=C/C(=O)[*:2])NCC(=O)NCC(=O)N[C@@H](Cc1ccccc1)C(=O)O].F.L.L.V.[am]}$$$$V2.0)	–	0.2	69	69	100	68	22.9	73%	0.8	–	Not Active	34.8	–	–
Cc1ccc(C(=O)Nc2ccc(S(=O)(=O)O)c3cc(S(=O)(=O)O)cc(S(=O)(=O)O)c23)cc1NC(=O)c1cccc(NC(=O)Nc2cccc(C(=O)Nc3cc(C(=O)Nc4ccc(S(=O)(=O)O)c5cc(S(=O)(=O)O)cc(S(=O)(=O)O)c45)ccc3C)c2)c1	–	–	–	–	–	32	–	–	–	–	–	–	–	–
CC(=O)NC[C@H](NC(=O)/C=C/C(=O)NCC(=O)NCC(=O)N[C@@H](Cc1ccccc1)C(=O)O)C(=O)N[C@@H](CC(C)C)C(=O)N[C@@H](CC(C)C)C(=O)N[C@H](C(N)=O)C(C)C (HELM PEPTIDE1{[O=C(/C=C/C(=O)[*:2])NCC(=O)NCC(=O)N[C@@H](Cc1ccccc1)C(=O)O].[O=C([C@H](CN[*:3])N[*:1])[*:2]].L.L.V.[am]}|PEPTIDE2{[ac]}$PEPTIDE1,PEPTIDE2,2:R3-1:R2$$$V2.0)	–	1.8	54	60	79	87	–	inactive	–	–	–	40	11.8	–
CC(C)C[C@H](NC(=O)[C@H](CC(N)=O)NC(=O)/C=C/C(=O)NCC(=O)NCC(=O)N[C@@H](Cc1ccccc1)C(=O)O)C(=O)N[C@@H](C)C(=O)N[C@H](C(N)=O)C(C)C (HELM PEPTIDE1{[O=C(/C=C/C(=O)[*:2])NCC(=O)NCC(=O)N[C@@H](Cc1ccccc1)C(=O)O].N.L.A.V.[am]}$$$$V2.0)	–	–	41	24	33	8	–	17%	67.5	–	–	–	–	–
CC(C)C[C@H](NC(=O)[C@H](CC(N)=O)NC(=O)/C=C/C(=O)NCC(=O)NCC(=O)N[C@@H](Cc1ccccc1)C(=O)O)C(=O)N[C@@H](CC(C)C)C(=O)N[C@H](C(N)=O)C(C)C (HELM PEPTIDE1{[O=C(/C=C/C(=O)[*:2])NCC(=O)NCC(=O)N[C@@H](Cc1ccccc1)C(=O)O].N.L.L.V.[am]}$$$$V2.0)	74	2.7	70	71	92	63	–	21%	10.1	–	–	–	–	–
CC(C)C[C@H](NC(=O)[C@H](C)NC(=O)/C=C/C(=O)NCC(=O)NCC(=O)N[C@@H](Cc1ccccc1)C(=O)O)C(=O)N[C@@H](CC(C)C)C(=O)N[C@H](C(N)=O)C(C)C (HELM PEPTIDE1{[O=C(/C=C/C(=O)[*:2])NCC(=O)NCC(=O)N[C@@H](Cc1ccccc1)C(=O)O].A.L.L.V.[am]}$$$$V2.0)	–	1	55	65	73	99	–	38%	–	–	–	30.7	–	–
NCCCC(N)(C(=O)O)C(F)F (centres undefined) [EFLORNITHINE]	–	–	–	–	–	31	–	–	–	–	–	–	–	30.7
CC(C)[C@H](NC(=O)[C@@H](NC(=O)[C@@H](NC(=O)[C@H](CCC(N)=O)NC(=O)/C=C/C(=O)NCC(=O)NCC(=O)N[C@@H](Cc1ccccc1)C(=O)O)C1CCCCC1)C(C)C)C(N)=O (HELM PEPTIDE1{[O=C(/C=C/C(=O)[*:2])NCC(=O)NCC(=O)N[C@@H](Cc1ccccc1)C(=O)O].Q.[O=C([C@@H](N[*:1])C1CCCCC1)[*:2]].V.V.[am]}$$$$V2.0)	27	0.08	51	53	83	99	–	81%	1.5	Not Active	–	–	–	–
CC(C)[C@H](NC(=O)[C@H](C)NC(=O)[C@@H](NC(=O)[C@H](CC(N)=O)NC(=O)/C=C/C(=O)NCC(=O)NCC(=O)N[C@@H](Cc1ccccc1)C(=O)O)C1CCCCC1)C(N)=O (HELM PEPTIDE1{[O=C(/C=C/C(=O)[*:2])NCC(=O)NCC(=O)N[C@@H](Cc1ccccc1)C(=O)O].N.[O=C([C@@H](N[*:1])C1CCCCC1)[*:2]].A.V.[am]}$$$$V2.0)	75	0.4	73	26	79	98	22.2	78%	12.2	–	–	–	–	–
CC(C)C[C@H](NC(=O)[C@@H](NC(=O)[C@H](CC(N)=O)NC(=O)/C=C/C(=O)NCC(=O)NCC(=O)N[C@@H](Cc1ccccc1)C(=O)O)c1ccccc1)C(=O)N[C@H](C(N)=O)C(C)C (HELM PEPTIDE1{[O=C(/C=C/C(=O)[*:2])NCC(=O)NCC(=O)N[C@@H](Cc1ccccc1)C(=O)O].N.[Phg].L.V.[am]}$$$$V2.0)	–	–	51	50	76	26	–	13%	21.3	–	Not Active	–	–	–
CC(C)C[C@H](NC(=O)[C@H](CCC(N)=O)NC(=O)/C=C/C(=O)N[C@@H](C)C(=O)NCC(=O)N[C@@H](Cc1ccccc1)C(=O)O)C(=O)N[C@H](C(=O)N[C@H](C(N)=O)C(C)C)C(C)C (HELM PEPTIDE1{[C[C@H](NC(=O)/C=C/C(=O)[*:2])C(=O)NCC(=O)N[C@@H](Cc1ccccc1)C(=O)O].Q.L.V.V.[am]}$$$$V2.0)	–	–	48	64	45	37	–	23%	–	–	–	–	–	–
CC(C)C[C@H](NC(=O)[C@H](Cc1ccccc1)NC(=O)[C@H](CC(N)=O)NC(=O)/C=C/C(=O)NCC(=O)NCC(=O)N[C@@H](Cc1ccccc1)C(=O)O)C(=O)N[C@H](C(N)=O)C(C)C (HELM PEPTIDE1{[O=C(/C=C/C(=O)[*:2])NCC(=O)NCC(=O)N[C@@H](Cc1ccccc1)C(=O)O].N.F.L.V.[am]}$$$$V2.0)	–	–	70	61	49	6	–	24%	–	–	–	–	–	–
CC(=O)NC[C@H](NC(=O)/C=C/C(=O)NCC(=O)NCC(=O)N[C@@H](Cc1ccccc1)C(=O)O)C(=O)N[C@@H](CC(C)C)C(=O)N[C@@H](C)C(=O)N[C@H](C(N)=O)C(C)C (HELM PEPTIDE1{[O=C(/C=C/C(=O)[*:2])NCC(=O)NCC(=O)N[C@@H](Cc1ccccc1)C(=O)O].[O=C([C@H](CN[*:3])N[*:1])[*:2]].L.A.V.[am]}|PEPTIDE2{[ac]}$PEPTIDE1,PEPTIDE2,2:R3-1:R2$$$V2.0)	–	–	32	32	18	30	–	inactive	–	–	–	20.8	–	–
CC[C@H](C)[C@H](NC(=O)[C@H](CC(N)=O)NC(=O)/C=C/C(=O)N[C@@H](C)C(=O)NCC(=O)N[C@@H](Cc1ccccc1)C(=O)O)C(=O)N[C@@H](CC(C)C)C(=O)N[C@H](C(N)=O)C(C)C (HELM PEPTIDE1{[C[C@H](NC(=O)/C=C/C(=O)[*:2])C(=O)NCC(=O)N[C@@H](Cc1ccccc1)C(=O)O].N.I.L.V.[am]}$$$$V2.0)	–	–	47	60	–	–	–	–	–	–	–	–	–	–
CC(C)C[C@H](NC(=O)[C@H](Cc1ccccc1)NC(=O)[C@H](CCC(N)=O)NC(=O)/C=C/C(=O)N[C@@H](C)C(=O)NCC(=O)N[C@@H](Cc1ccccc1)C(=O)O)C(=O)N[C@H](C(N)=O)C(C)C (HELM PEPTIDE1{[C[C@H](NC(=O)/C=C/C(=O)[*:2])C(=O)NCC(=O)N[C@@H](Cc1ccccc1)C(=O)O].Q.F.L.V.[am]}$$$$V2.0)	–	–	49	60	–	–	–	–	–	–	–	–	–	–
CC(C)C[C@H](NC(=O)[C@@H](NC(=O)[C@H](C)NC(=O)/C=C/C(=O)NCC(=O)NCC(=O)N[C@@H](Cc1ccccc1)C(=O)O)c1ccccc1)C(=O)N[C@H](C(N)=O)C(C)C (HELM PEPTIDE1{[O=C(/C=C/C(=O)[*:2])NCC(=O)NCC(=O)N[C@@H](Cc1ccccc1)C(=O)O].A.[Phg].L.V.[am]}$$$$V2.0)	–	–	53	54	–	–	–	–	–	–	–	–	–	–

Source: ChEMBL document CHEMBL1155459, “On-bead screening of a combinatorial fumaric acid derived peptide library yields antiplasmodial cysteine protease inhibitors with unusual peptide sequences” (J Med Chem, 2009)
